PAX8 reporter: PAX8 transcriptional activity inhibition | inhibition, % at 12.6 µM | 360,000 compounds, 1.2% hits | RMG-I TPO-luciferase reporter, SteadyGlo, 24 h;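 active = mean replicate inhibition at least 60% with every replicate also reaching 60%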;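 note: luciferase light reporting Pax8 driven TPO promoter activity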
CDK5 inh: inhibitors of human CDK5/p35 kinase. inhibition, % at 10 µM. 330,000 compounds, 0.01% hits. Q00535+Q15078. AID 488839. Recombinant CDK5/p35, ADP-Glo luminescence, 60 min;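 active = highest replicate inhibition of at least 50% and at least 75% of replicates reaching 50%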
Target sequence (Q00535 whole entry, looked up): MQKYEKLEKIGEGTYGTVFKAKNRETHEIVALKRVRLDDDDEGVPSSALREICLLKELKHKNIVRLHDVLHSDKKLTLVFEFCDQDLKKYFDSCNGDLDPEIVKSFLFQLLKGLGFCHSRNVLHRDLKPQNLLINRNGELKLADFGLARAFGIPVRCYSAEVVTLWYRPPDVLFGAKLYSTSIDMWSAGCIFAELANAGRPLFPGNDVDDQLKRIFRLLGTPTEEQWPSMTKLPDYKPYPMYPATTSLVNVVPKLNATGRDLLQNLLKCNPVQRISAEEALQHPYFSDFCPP
Target sequence (Q15078 whole entry, looked up): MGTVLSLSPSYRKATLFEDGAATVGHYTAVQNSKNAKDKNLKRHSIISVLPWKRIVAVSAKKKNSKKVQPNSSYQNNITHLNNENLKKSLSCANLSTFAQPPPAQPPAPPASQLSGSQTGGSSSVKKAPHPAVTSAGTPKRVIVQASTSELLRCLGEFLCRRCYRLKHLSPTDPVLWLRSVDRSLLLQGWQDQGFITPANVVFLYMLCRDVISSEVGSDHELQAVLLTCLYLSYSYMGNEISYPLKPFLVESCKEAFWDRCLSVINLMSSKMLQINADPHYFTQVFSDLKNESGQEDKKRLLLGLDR
INS-1E GSIS act: primary screen for activators of insulin secretion dependent on glucose, INS-1E cells, GLuc reporter luminescence; INS-1E GLuc reporter insulin secretion, 2-3 h; activation, % at 16.6 µM; 370,000 compounds, 0.61% hits;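 active = lowest replicate activation of at least 40%, so every replicate reaches that level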
Cneo AK release: Cryptococcus neoformans lysis via adenylate kinase release; 360,000 compounds, 0.2% hits; lysis activity, % at 15 µM; C. neoformans lysis, adenylate kinase release luminescence, 4 h; normalised: neutral wells 0, clomiphene wells 100;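 active = mean lysis activity across replicates of at least 80%, whatever share of replicates individually reach that level; inactive = mean lysis activity below 80%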
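Assay system: log-phase C. neoformans yeast / Quantity: yeast cell density of 5 × 10^6 cells/mL / Medium: fresh YPD growth medium / Compound: single dose / Timing: static 4 h at 37 °C with compound, 1 h detection / Measured by: adenylate kinase release luminescence / Read-out: lysis from increased AK signal / Benchmarks: Clomiphene as positive lysis control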
Env fusion inh: HIV envelope-mediated fusion inhibition. HeLa-JRFL Env/CEM21 cell fusion, luciferase. inhibition, % at 12.3 µM. 360,000 compounds, 1.1% hits. AID 651610;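 active = mean replicate inhibition score of at least 50 and every replicate individually at or above 50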
dFosB activator: mouse delta FosB homodimer activation; P13346; purified delta FosB, TAMRA-CDK5 oligo fluorescence polarization; percent of positive-control signal above neutral wells; activation, % at 25 µM; 340,000 compounds, 0.99% hits; AID 493131;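 active = mean activation above about 17%, with every replicate also reaching it, limit read from the data, passing the limit was not always enough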
Of the large screens only hits and unclear results are named; the others gave an inactive call; [ ] = another dose, or the depositor's remark. A selection: hits, their analogues and other compounds. The true share with any hit is near 2.9%.

O=C(C[C@H]1C[C@H]2c3cc(NC(=O)Cc4ccncc4)ccc3O[C@H]2[C@@H](CO)O1)NCc1ccncc1	Env fusion inh 93[16.7 µM] (no result: CDK5 inh, dFosB activator)
C[C@H]1CCCCO[C@H](CN(C)C(=O)Nc2ccc(F)cc2)[C@@H](C)CN([C@@H](C)CO)C(=O)c2cc(NC(=O)Nc3ccc(C(F)(F)F)cc3)ccc2O1	PAX8 reporter 83.8 (no result: CDK5 inh, dFosB activator)
C[C@H](CO)N1C[C@H](C)[C@H](CN(C)S(=O)(=O)c2ccc(Cl)cc2)OCCCC[C@H](C)Oc2ccc(N(C)C)cc2C1=O	none (no result: CDK5 inh, dFosB activator)
CCN1/C(=C/c2ccc3cc(C)ccc3[n+]2CC)Sc2cc(C)c(C)cc21	PAX8 reporter 88 (no result: Cneo AK release)
Cc1cc(Cl)c(S(=O)(=O)NC(C(=O)O)C(C)C)cc1OCC(=O)NC1CCCCC1 (stereo not given)	none (no result: INS-1E GSIS act)
COc1ccc2cc3c(N)nn(C(=O)c4ccccc4Cl)c3nc2c1	none (no result: Cneo AK release)
CCOC(=O)/C=C1\Nc2ccccc2SC1=O	Env fusion inh 112.9 (no result: INS-1E GSIS act)
O=C(C[C@H]1CC[C@H]2[C@@H](COC[C@@H](O)CN2Cc2ccc(Oc3ccccc3)cc2)O1)N1CCOCC1	none (no result: CDK5 inh, Env fusion inh, dFosB activator)
N#C[C@@H]1[C@H](c2ccccc2)[C@@H](CO)N1C(=O)Cc1ccccc1	none (no result: CDK5 inh, dFosB activator)
COc1ccc(NC(=O)N(C)C[C@H]2Oc3ccc(NS(=O)(=O)c4ccc(Cl)cc4)cc3CC(=O)N([C@@H](C)CO)C[C@H]2C)cc1	none (no result: CDK5 inh, dFosB activator)
C[C@H](CO)N1C[C@H](C)[C@@H](CN(C)Cc2ccc3c(c2)OCO3)Oc2ccc(N(C)C)cc2C1=O	none (no result: CDK5 inh, dFosB activator)
COc1ccc2cc3c(N)nn(C(=O)Cc4ccc(Cl)cc4)c3nc2c1	none (no result: INS-1E GSIS act)
COc1cc(OC)nc(Nc2nc(C(N)COCc3ccccc3)cs2)n1 (stereo not given)	Env fusion inh 97 (no result: CDK5 inh, dFosB activator)
COC(=O)[C@H]1[C@@H](O)[C@@]2(O)c3c(OC)cc(OC)cc3O[C@@]2(c2ccc(OC)cc2)[C@@H]1c1ccc(F)cc1	PAX8 reporter 97.8 (no result: CDK5 inh, INS-1E GSIS act, Cneo AK release, dFosB activator)
CCOC(=O)N=Nc1c2ccccc2c2nc3no[nH]c3nc12	PAX8 reporter 87, Env fusion inh 76
O=C(c1ccccn1)N1C[C@@H]2[C@H](c3ccccc31)[C@H](CO)N2C(=O)Cc1ccccc1	none (no result: CDK5 inh, Env fusion inh, dFosB activator)
COCC#Cc1cnc2c(c1)C(=O)N([C@H](C)CO)C[C@H](C)[C@H](CN(C)C(=O)C1CC1)O2	Cneo AK release 101 (no result: PAX8 reporter, CDK5 inh, dFosB activator)
COc1cccc(Cn2nnc(C(=O)Nc3cc(Cl)ccc3OC)c2N)c1	none
N#CC1c2ccccc2C=CN1C(=O)N(c1ccccc1)c1ccccc1 (stereo not given)	PAX8 reporter 78 (no result: INS-1E GSIS act)
CCN(C[C@H]1N[C@@](C)(C(=O)OC)[C@H]2C(=O)N(Cc3ccccc3)C(=O)[C@@H]12)C(=O)c1ccc(F)cc1	none
COc1cccc(S(=O)(=O)N2C[C@H](O)COC[C@H]3O[C@@H](CC(=O)N4CCOCC4)CC[C@@H]32)c1	none (no result: CDK5 inh, Env fusion inh, dFosB activator)
O=S(=O)(c1ccc(Cl)cc1)N1CCCc2ccccc21	none
C/C=C/c1ccc([C@H]2[C@@H](CO)N(C(C)=O)[C@@H]2CNC(=O)CC2CC2)cc1	none (no result: CDK5 inh, Env fusion inh, dFosB activator)
C[C@H](CO)N1C[C@H](C)[C@H](CN(C)C(=O)c2ccccc2F)Oc2ncc(C#CC(C)(C)O)cc2C1=O	none (no result: PAX8 reporter, CDK5 inh, dFosB activator)
O=C(Cc1c[nH]c2ccccc12)N[C@@H](Cc1c[nH]c2ccccc12)C(=O)O	INS-1E GSIS act 52.8
COc1ccc(-c2ccc3c(c2)[C@@H]2[C@@H](CCN2C(=O)C2CCCCC2)[C@H](CO)N3C)cc1	PAX8 reporter 92.7 (no result: CDK5 inh, Env fusion inh, dFosB activator)
C/C(=N\NC(=O)C(c1ccccc1)c1ccccc1)c1ccccn1	PAX8 reporter 77.3 (no result: Cneo AK release)
Cc1ccc(NC(=O)CSc2ccc3nnc(-c4cccnc4)n3n2)cc1	none
COC(=O)C1=C(C)N(Cc2ccccc2C(F)(F)F)C(=NCc2ccccc2C(F)(F)F)NC1c1ccc(Cl)cc1 (stereo not given)	none (no result: CDK5 inh, INS-1E GSIS act, Cneo AK release, dFosB activator)
C[C@@H]1CCCCO[C@H](CN(C)S(=O)(=O)c2cccs2)[C@H](C)CN([C@H](C)CO)C(=O)c2cc(NC(=O)Cc3ccccc3)ccc2O1	none (no result: CDK5 inh, dFosB activator)
COc1ccc(Cl)cc1C1=NOC2(CCC2)C(=O)N1Cc1ccc(NC(C)=O)cc1	Env fusion inh 67 (no result: CDK5 inh, dFosB activator)
CCN(CC)Cc1cc(Nc2c3ccccc3nc3c4ccccc4n(C)c23)cc(CN(CC)CC)c1O	dFosB activator 65.6 (no result: Cneo AK release)
COc1ccc(C(=O)Nc2nc(-c3cccs3)c(NC(C)=O)s2)cc1	none (no result: INS-1E GSIS act)
COc1ccc(NC(=O)Nc2ccc3c(c2)CC(=O)N([C@@H](C)CO)C[C@H](C)[C@H](CN(C)Cc2ccc(-c4ccccc4)cc2)O3)cc1	none (no result: CDK5 inh, dFosB activator)

Screens: PubChem, Broad Institute
